The text below walks through data of ChEMBL document CHEMBL3526062, “Role of human UDP-glucuronosyltransferases in the biotransformation of the triazoloacridinone and imidazoacridinone antitumor agents C-1305 and C-1311: highly selective substrates for UGT1A10” (Drug Metab Dispos, 2012).

Molecules are shown by their SMILES.

The target of data set [1] is T1, UDP-glucuronosyltransferase 1A9 (Homo sapiens, UniProt O60656).
T1 sequence (O60656 whole entry): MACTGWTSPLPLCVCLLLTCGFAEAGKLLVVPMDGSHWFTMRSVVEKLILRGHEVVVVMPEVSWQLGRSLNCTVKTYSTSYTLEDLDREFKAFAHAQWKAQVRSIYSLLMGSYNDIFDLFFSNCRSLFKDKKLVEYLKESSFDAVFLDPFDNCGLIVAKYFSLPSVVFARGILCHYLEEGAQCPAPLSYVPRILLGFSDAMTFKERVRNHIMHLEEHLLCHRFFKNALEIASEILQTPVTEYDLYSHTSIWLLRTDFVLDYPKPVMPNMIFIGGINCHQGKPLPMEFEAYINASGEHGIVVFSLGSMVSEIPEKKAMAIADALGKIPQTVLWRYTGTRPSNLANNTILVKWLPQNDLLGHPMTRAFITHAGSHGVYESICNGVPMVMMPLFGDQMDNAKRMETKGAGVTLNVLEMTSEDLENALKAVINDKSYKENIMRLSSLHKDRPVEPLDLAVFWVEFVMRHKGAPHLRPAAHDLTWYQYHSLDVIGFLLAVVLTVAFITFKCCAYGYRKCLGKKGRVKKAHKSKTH
The data set is described as follows: Activity of human recombinant UGT1A9 expressed in baculovirus-infected Sf9 cells assessed as enzyme-mediated glucuronidation per mg protein at 235 uM after 60 mins by Michaelis-Menten equation in presence of 3 mM UDP-GlcUA. Particulars: sf9, 1 h. It counts as ADME.

Data set [2] addresses T2, UDP-glucuronosyltransferase 1A1 (Homo sapiens, UniProt P22309).
T2 sequence (P22309 whole entry): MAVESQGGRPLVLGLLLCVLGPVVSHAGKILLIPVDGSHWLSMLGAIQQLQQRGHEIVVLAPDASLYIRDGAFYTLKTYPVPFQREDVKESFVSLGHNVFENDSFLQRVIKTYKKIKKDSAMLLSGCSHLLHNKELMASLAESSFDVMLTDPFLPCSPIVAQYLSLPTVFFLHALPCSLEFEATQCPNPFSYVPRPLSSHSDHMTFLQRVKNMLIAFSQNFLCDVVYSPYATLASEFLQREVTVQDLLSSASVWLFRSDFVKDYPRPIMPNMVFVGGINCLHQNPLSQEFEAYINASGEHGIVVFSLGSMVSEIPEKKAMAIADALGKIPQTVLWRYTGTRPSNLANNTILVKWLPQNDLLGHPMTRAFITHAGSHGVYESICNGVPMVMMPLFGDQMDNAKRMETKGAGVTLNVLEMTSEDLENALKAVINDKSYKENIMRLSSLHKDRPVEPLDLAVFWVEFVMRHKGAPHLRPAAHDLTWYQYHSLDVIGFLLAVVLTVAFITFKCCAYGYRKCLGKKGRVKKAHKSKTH
The data set is described as follows: Drug metabolism assessed as human recombinant UGT1A1-mediated compound formation treated with C-1305 for 60 mins by ESI-MS/UV-vis spectroscopy in presence of 3 mM UDP-GlcUA. In kind it is ADME. The conditions noted are these: recombinant enzyme, 1 h. The essentials:
(§1)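 Recombinant human UGT1A1 or UGT1A9 (5 μg protein), or single-donor human liver or intestinal microsomes (20 μg), incubated in Tris-HCl pH 7.4 with 5 mM MgCl2, 5 mM saccharolactone, 2% DMSO and 100 or 200 μM substrate. Started with UDP-GlcUA, 60 min at 37°C, in triplicate. Product identified by HPLC with positive-ion ESI-MS and UV/Vis spectra, and confirmed by β-glucuronidase hydrolysis.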

A short description of data set [3]: Drug metabolism in human intestinal microsomes assessed as metabolite formation treated with C-1305 for 60 mins by ESI-MS/UV-vis spectroscopy in presence of 3 mM UDP-GlcUA. In kind it is ADME, Intestine, Microsome. Particulars: 1 h. The essentials: as §1
Data set [4] has as its target T1, UDP-glucuronosyltransferase 1A9. The data set is described as follows: Activity of human recombinant UGT1A9 expressed in baculovirus-infected Sf9 cells assessed as enzyme-mediated glucuronidation per mg protein at 300 uM after 60 mins by Michaelis-Menten equation in presence of 3 mM UDP-GlcUA. In kind it is ADME. The conditions noted are these: sf9, 1 h.
Data set [5] addresses T3, UDP-glucuronosyltransferase 1A7 (Homo sapiens, UniProt Q9HAW7).
T3 sequence (Q9HAW7 whole entry): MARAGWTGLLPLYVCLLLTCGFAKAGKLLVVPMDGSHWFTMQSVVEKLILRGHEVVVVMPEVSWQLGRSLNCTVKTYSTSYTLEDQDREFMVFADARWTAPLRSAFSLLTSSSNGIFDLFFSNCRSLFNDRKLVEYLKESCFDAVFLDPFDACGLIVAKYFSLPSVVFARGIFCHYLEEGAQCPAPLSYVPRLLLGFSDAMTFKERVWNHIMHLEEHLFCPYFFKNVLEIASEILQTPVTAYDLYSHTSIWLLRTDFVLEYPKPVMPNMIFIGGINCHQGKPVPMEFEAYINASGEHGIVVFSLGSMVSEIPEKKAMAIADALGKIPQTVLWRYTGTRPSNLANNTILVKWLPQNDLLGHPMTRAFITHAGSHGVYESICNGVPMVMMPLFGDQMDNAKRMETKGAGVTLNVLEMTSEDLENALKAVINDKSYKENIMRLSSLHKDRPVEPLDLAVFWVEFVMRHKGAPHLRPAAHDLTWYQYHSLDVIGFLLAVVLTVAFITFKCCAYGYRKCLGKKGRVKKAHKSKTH
The data set is described as follows: Drug metabolism assessed as human recombinant UGT1A7-mediated compound formation treated with C-1305 for 60 mins by ESI-MS/UV-vis spectroscopy in presence of 3 mM UDP-GlcUA. It counts as ADME. Particulars: recombinant enzyme, 1 h. The essentials: (§2)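 His-tagged recombinant human UGT expressed in baculovirus-infected insect cells, levels normalized by anti-His Western blot; 5 μg membrane protein incubated 60 min at 37°C in […] pH 7.4, 5 mM MgCl2, 5 mM saccharolactone, 2% DMSO, substrate 100 or 200 μM; started with UDP-GlcUA; ethanol stop, centrifuged; supernatant by reversed-phase HPLC-UV/ESI-MS; glucuronide confirmed by β-glucuronidase hydrolysis; triplicate.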

Data set [6] concerns the target T4, UDP-glucuronosyltransferase 1A10 (Homo sapiens, UniProt Q9HAW8).
T4 sequence (Q9HAW8 whole entry): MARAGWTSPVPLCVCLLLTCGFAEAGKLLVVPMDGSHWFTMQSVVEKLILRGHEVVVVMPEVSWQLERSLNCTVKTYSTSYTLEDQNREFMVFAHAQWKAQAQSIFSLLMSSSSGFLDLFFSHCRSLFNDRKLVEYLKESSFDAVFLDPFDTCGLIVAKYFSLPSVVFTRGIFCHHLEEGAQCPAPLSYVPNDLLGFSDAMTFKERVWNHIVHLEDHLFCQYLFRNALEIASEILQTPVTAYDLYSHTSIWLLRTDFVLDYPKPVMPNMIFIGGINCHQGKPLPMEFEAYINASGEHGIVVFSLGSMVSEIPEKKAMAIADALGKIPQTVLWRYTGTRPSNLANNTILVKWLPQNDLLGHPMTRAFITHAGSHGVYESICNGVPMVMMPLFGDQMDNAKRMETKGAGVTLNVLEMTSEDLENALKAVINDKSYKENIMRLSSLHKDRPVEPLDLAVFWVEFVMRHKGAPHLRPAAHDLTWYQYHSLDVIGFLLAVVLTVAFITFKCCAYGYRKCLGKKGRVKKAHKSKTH
The data set is described as follows: Drug metabolism assessed as human recombinant UGT1A10-mediated compound formation treated with C-1305 for 60 mins by ESI-MS/UV-vis spectroscopy in presence of 3 mM UDP-GlcUA. Particulars: recombinant enzyme, 1 h. In kind it is ADME. The essentials: as §2

Consider `CCN(CC)CCNc1ccc2ncn3c4ccc(O)cc4c(=O)c1c23` [C-1311], for which the Drug metabolism in data set [1] was found to be 0.14 nmol/min/mg.

For the compound `CN(C)CCCNc1ccc2nnn3c4ccc(O)cc4c(=O)c1c23`, the Drug metabolism entry in data set [2] is “metabolite_detected”; in data set [3], “metabolite_detected”; in data set [4] it was 0.15 nmol/min/mg; in data set [5], “metabolite_detected”; in data set [6], “metabolite_detected”.
